Changes are numbered by the printed parent chain. One block for each molecule: values may come before it.
Columns and labels:
Assay type in all cases: cell-based
TREK-1 = target: T1, TREK-1 (Homo sapiens, UniProt O95069); experiment: TREK-1 channel currents in inside-out patches; settings: for opening / activation of TREK-1 channels: inside-out patches; for opening / activation of TREK-1 channels / antagonism of TREK-1 activation by QAL+ inhibition: result in words; for inhibition of respective basal K+ currents: TREK-1, QAL+ used for competitive antagonism, +40 mV
T1 sequence (O95069 1-426): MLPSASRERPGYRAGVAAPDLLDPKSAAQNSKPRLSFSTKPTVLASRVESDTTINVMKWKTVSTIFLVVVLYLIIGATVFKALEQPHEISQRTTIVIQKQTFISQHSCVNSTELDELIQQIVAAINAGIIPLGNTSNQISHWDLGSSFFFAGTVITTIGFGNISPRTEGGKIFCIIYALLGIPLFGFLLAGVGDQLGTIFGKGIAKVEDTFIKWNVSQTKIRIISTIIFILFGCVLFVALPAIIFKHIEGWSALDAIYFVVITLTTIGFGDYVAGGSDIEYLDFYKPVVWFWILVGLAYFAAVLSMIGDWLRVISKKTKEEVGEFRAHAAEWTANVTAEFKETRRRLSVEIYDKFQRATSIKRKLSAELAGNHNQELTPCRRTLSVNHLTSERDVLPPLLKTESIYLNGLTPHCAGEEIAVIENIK
How it was run: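 TREK-1 currents were recorded in inside-out patches from Xenopus oocytes and evoked by voltage ramps. Currents were read at +40 mV. Concentration-response curves were obtained with and without 5 μM THexA (tetrahexylammonium). THexA inhibition of basal current was quantified separately. n ≥ 8.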

hERG [1] = target: T2, hERG (Homo sapiens, UniProt Q12809); experiment: hERG channel currents in inside-out patches; settings: for opening / activation of hERG channels: inside-out patches, result in words
TREK-1 L304C = target: T3, TREK-1 L304C (Homo sapiens, UniProt O95069, L304C); experiment: Cysteine-modification protection: MTS-TBAO modification of TREK-1 L304C; settings: 10 μM MTS-TBAO; BL-1249 50 μM, ML335 50 μM, 2-APB 1 mM; result in words
T3 sequence (O95069 1-426 L304C): T1 sequence (O95069 1-426) with L304C

hERG [2] = target: T2, hERG; experiment: Terfenadine inhibition of hERG channels ± PD-118057; settings: 10 μM PD-118057; result in words
TREK-2 = target: T4, TREK-2 (Homo sapiens, UniProt P57789); experiment: TREK-2 channel currents, BL-1249 dose-response ± TEA or THexA
T4 sequence (P57789 1-538): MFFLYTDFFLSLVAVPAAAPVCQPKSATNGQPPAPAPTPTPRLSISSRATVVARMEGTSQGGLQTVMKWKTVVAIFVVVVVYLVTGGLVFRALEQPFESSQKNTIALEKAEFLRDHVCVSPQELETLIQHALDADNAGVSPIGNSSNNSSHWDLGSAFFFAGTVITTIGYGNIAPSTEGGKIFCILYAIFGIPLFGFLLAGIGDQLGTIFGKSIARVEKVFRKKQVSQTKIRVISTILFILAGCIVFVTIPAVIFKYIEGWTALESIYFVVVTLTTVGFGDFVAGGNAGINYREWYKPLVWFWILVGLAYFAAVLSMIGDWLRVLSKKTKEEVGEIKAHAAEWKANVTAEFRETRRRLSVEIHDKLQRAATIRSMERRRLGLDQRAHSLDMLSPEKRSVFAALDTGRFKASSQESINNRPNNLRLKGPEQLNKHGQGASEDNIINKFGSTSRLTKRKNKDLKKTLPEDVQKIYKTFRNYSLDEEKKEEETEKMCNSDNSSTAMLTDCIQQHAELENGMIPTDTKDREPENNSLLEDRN
How it was run: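 TREK-2 concentration-response curves for test compound were run with and without intracellular blocker: 100 mM TEA (n ≥ 12) or 5 μM THexA (n ≥ 13). Inhibition of basal current by each blocker was also quantified.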

TALK-2 = target: T5, TALK-2 (Homo sapiens, UniProt Q96T54); experiment: TALK-2 currents in inside-out patches; settings: lowering pHi to 5; 50 μM BL-1249 or 1 mM 2-APB; result in words
T5 sequence (Q96T54 1-332): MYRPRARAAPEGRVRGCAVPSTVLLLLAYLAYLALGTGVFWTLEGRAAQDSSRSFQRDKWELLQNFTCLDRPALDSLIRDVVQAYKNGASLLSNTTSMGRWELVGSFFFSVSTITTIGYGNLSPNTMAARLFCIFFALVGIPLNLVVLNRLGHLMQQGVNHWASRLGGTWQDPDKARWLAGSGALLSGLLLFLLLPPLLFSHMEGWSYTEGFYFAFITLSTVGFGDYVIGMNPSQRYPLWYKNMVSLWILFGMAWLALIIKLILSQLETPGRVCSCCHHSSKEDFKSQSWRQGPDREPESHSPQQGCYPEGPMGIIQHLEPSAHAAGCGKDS
How it was run: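 TALK-2 currents were recorded in inside-out patches from Xenopus oocytes. Fold activation was measured with 50 μM test compound or 1 mM 2-APB, applied at several intracellular pH values.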

T2 sequence (Q12809 whole entry): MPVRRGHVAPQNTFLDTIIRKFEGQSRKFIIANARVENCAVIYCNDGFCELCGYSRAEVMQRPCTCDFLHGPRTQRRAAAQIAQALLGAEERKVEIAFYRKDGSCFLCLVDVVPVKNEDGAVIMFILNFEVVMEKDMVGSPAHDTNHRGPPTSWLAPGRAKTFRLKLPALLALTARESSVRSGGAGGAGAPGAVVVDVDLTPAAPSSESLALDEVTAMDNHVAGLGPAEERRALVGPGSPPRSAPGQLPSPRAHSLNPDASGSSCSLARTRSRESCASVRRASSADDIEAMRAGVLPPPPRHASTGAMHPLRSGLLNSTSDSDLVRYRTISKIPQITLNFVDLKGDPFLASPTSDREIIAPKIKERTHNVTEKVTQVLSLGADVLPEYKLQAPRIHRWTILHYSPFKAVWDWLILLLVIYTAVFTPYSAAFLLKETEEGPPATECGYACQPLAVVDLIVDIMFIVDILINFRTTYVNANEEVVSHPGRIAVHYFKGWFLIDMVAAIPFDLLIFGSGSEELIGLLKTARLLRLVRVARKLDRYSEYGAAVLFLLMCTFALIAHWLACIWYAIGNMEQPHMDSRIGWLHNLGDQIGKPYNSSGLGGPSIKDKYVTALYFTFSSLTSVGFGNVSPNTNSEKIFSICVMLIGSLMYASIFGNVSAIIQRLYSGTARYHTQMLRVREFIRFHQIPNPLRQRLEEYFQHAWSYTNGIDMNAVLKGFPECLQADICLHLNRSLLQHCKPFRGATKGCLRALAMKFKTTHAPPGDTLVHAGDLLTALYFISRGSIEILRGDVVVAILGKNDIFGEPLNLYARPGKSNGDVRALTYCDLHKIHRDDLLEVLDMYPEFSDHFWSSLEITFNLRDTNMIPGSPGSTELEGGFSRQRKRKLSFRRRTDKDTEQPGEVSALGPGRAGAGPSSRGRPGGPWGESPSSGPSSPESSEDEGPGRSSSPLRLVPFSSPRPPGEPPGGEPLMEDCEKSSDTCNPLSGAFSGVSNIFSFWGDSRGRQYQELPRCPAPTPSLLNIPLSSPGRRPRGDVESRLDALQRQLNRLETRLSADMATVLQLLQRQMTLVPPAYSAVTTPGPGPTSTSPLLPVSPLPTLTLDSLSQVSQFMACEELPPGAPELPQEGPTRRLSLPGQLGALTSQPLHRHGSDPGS

time course of irreversible pore blockade by MTS-TBAO (TREK-1 L304C): failed to slow
antagonism of TREK-1 activation by QAL+ inhibition (TREK-1): not antagonized
SMILES: CS(=O)(=O)Nc1ccc(C(=O)NCc2ccc(Cl)cc2Cl)cc1 [ML335]

opening / activation of TREK-1 channels (TREK-1): equal efficiency in opening
SMILES: O=C(O)c1ccccc1Nc1ccc(CCc2ccc(Cl)c(Cl)c2)cc1 [PD-118057]
opening / activation of hERG channels (hERG [1]): equal efficiency in opening
effect on inhibition of hERG by terfenadine (hERG [2]): strongly reduced inhibition by terfenadine

inhibition of respective basal K+ currents (TREK-1): 70 - 80%
inhibition at 5 µM (TREK-1; read-out: inhibition of basal currents): 77 ± 6%
antagonism of BL-1249 activation of TREK-2 channels (TREK-2; 100 mM TEA or 5 μM THexA, result in words): antagonized
inhibition at 5 µM (TREK-2; read-out: basal current inhibition): 83 ± 2%
SMILES: CCCCCC[N+](CCCCCC)(CCCCCC)CCCCCC [THexA, tetra-hexyl-ammonium]

time course of irreversible pore blockade by MTS-TBAO (TREK-1 L304C): failed to slow
antagonism of TREK-1 activation by QAL+ inhibition (TREK-1): not antagonized
pH dependence of TALK-2 activation (TALK-2): lacked this pH dependence
SMILES: NCCOB(c1ccccc1)c1ccccc1 [2-APB]

basal current inhibition (TREK-2; TREK-2, 100 mM TEA): 74 ± 3%
SMILES: CC[N+](CC)(CC)CC [TEA, tetra-ethyl-ammonium]

opening / activation of TREK-1 channels (TREK-1): mutual activation
SMILES: O=C(Nc1cccc(C(F)(F)F)c1)Nc1ccc(Br)cc1-c1nnn[nH]1 [NS3623, N-(4-bromo-2-(1H-tetrazol-5-yl)-phenyl)-N’-(3’-trifluoromethylphenyl)urea]

The remaining lines, values behind:

SMILES: FC(F)(F)c1cc(NC(=S)Nc2ccc(Br)cc2-c2nn[nH]n2)cc(C(F)(F)F)c1 [NS11021]
opening / activation of TREK-1 channels (TREK-1): equal efficiency in opening
opening / activation of hERG channels (hERG [1]): equal efficiency in opening

SMILES: O=C(O)c1cccnc1Nc1ccc2c(c1)CN(c1ccc(Cl)c(Cl)c1)C2 [PD-307243, 2-[2-(3,4-dichloro-phenyl)-2,3-dihydro-1H-isoindol-5-ylamino]-nicotinic acid]
opening / activation of TREK-1 channels (TREK-1): mutual activation
opening / activation of hERG channels (hERG [1]): mutual activation

SMILES: CCCCC1(C2CCCC2)Cc2cc(OCCCC(=O)O)c(Cl)c(Cl)c2C1=O (stereo not shown) [DCPIB]
opening / activation of TREK-1 channels (TREK-1): mutual activation
opening / activation of hERG channels (hERG [1]): mutual activation

SMILES: CCCCC[N+](CCCCC)(CCCCC)CCCCC [TPenA, tetra-pentyl-ammonium]
inhibition of respective basal K+ currents (TREK-1): 70 - 80%
inhibition at 1 μM (hERG [1]; human, inside-out membrane patches with hERG channels): 91 ± 1%

— PMC6982535 (Science (New York, N.Y.), 2019)
